For three compounds, Activity results are on record in ChEMBL document CHEMBL5030505, “Assessment of NR4A Ligands That Directly Bind and Modulate the Orphan Nuclear Receptor Nurr1” (J Med Chem, 2020).

Active and inactive are the calls of the source. The calls are words filed in the database; no cut-off is given here.

What all share (format): cell-based
Data set [1] concerns the target Nuclear receptor subfamily 4 group A member 2 (Homo sapiens) (UniProt P43354). Nature of the data set: Modulation of full length human Nurr1 expressed in PC12 cells co-transfected with luciferase reporter plasmid harboring NBRE response element assessed as decrease in luciferase activity at 1.95 to 125 uM incubated for 18 hrs by luciferase reporter gene assay. The following applies: PC-12, filed as modulator, dose 1.95-125 µM. A digest of the protocol: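 Here PC12 cells (FK-12 medium, 15% horse serum, 2.5% FBS, 37°C, 5% CO2) received full-length Nurr1 (2 μg) without RXRα, plus 3xNBRE- or 3xNurRE-luciferase reporter (6 μg), for 18 h. Cells were replated at 10,000/well for 4 h, then treated with ligand or vehicle in quadruplicate for 18 h. Luciferase luminescence was normalized to vehicle-treated cells. Results are mean ± s.e.m. (n=4) from 2 independent experiments, with one-way ANOVA against vehicle.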
Background: In a reporter assay the amount or activity of a reporter protein is the signal.

The target is the same in data set [2]. Nature of the data set: Modulation of full length human Nurr1 expressed in PC12 cells co-transfected with RXRalpha and luciferase reporter plasmid harboring NurRE response element assessed as decrease in luciferase activity at 1.95 to 125 uM incubated for 18 hrs by luciferase reporter gene assay. The following applies: PC-12, filed as modulator, dose 1.95-125 µM. A digest of the protocol:
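PC12 cells were grown at 37°C and 5% CO2 in […] medium with 15% horse serum and 2.5% FBS. They were transfected with full-length Nurr1 (1 μg) plus full-length RXRα (1 μg) and 3xNBRE- or 3xNurRE-luciferase reporter (6 μg) for 18 h, then replated at 10,000 cells/well for 4 h. Ligand or vehicle (water, ethanol or DMSO) was added in quadruplicate for 18 h. Luminescence was read as fold change over vehicle. Results are mean ± s.e.m., n=4, from 2 independent experiments, analysed by one-way ANOVA against vehicle.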

Data set [3] addresses Nuclear receptor subfamily 4 group A member 3 (Homo sapiens) (UniProt Q92570). Nature of the data set: Modulation of full length human NOR1 expressed in PC12 cells co-transfected with luciferase reporter plasmid harboring NBRE response element assessed as increase in luciferase activity incubated for 18 by luciferase reporter gene assay. The following applies: PC-12, filed as modulator, time 18.0 hrs. A digest of the protocol:
(§1)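 Full-length NOR-1 plasmid was transfected via Lipofectamine 2000, either alone (2 μg) or at 1 μg with full-length RXRα (1 μg). It was paired with a 3xNBRE or 3xNurRE luciferase reporter (6 μg), 8 μg total DNA, for 18 h. Cells were replated at 10,000/well for 4 h, then given a full ligand dose response or vehicle in quadruplicate for 18 h. Luciferase was read; no EC50/IC50 was fitted.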

The target in data set [4] is Nuclear receptor subfamily 4 group A member 2 (Homo sapiens) (UniProt P43354). Put plainly: Modulation of full length human Nurr1 expressed in HEK293T cells co-transfected with RXRalpha and luciferase reporter plasmid harboring NBRE response element assessed as decrease in luciferase activity at 1.95 to 125 uM incubated for 18 hrs by luciferase reporter gene assay. The following applies: filed as modulator, dose 1.95-125 µM. A digest of the protocol: (§2)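 Full-length Nurr1 plasmid, alone (2 μg) or 1 μg plus full-length RXRα (1 μg), cotransfected with 3xNBRE- or 3xNurRE-luciferase reporter (6 μg) using Lipofectamine 2000, 18 h. Cells replated at 10,000/well for 4 h. Four ligand concentrations, or vehicle (water, ethanol or DMSO), added in quadruplicate for 18 h. Luciferase read. Fold change vs vehicle, mean ± s.e.m., one-way ANOVA vs vehicle.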
Chain of Nuclear receptor subfamily 4 group A member 2 (Homo sapiens) (P43354 whole entry): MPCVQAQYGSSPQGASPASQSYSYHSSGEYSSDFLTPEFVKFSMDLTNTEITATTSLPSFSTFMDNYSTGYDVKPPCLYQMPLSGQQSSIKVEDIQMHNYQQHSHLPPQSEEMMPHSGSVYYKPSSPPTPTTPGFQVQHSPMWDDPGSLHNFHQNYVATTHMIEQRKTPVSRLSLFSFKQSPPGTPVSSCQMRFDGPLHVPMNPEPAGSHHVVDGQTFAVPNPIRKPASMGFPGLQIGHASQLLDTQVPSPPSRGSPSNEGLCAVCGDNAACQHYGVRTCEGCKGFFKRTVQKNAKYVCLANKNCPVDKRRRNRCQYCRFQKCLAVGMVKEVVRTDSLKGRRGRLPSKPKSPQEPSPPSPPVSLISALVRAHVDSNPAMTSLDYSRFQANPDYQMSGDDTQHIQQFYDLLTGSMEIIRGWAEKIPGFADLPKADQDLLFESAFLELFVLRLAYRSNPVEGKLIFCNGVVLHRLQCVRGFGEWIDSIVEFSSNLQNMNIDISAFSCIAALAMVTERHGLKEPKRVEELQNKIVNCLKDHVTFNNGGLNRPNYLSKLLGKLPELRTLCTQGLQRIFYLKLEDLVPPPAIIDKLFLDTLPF

Data set [5] has the same target. Nature of the data set: Modulation of full length human Nurr1 expressed in SK-N-BE(2) cells co-transfected with luciferase reporter plasmid harboring NurRE response element assessed as increase in luciferase activity at 1.95 to 125 uM incubated for 18 hrs by luciferase reporter gene assay. The following applies: SKNBE2, filed as modulator, dose 1.95-125 µM. A digest of the protocol: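 Transfection of SK-N-BE(2)-C cells (1:1 EMEM/F12, 10% FBS, 37°C, 5% CO2) used full-length Nurr1 alone (2 μg, no RXRα) with 3xNBRE- or 3xNurRE-luciferase reporter (6 μg) for 18 h. Cells were replated at 10,000/well for 4 h, then exposed to ligand or vehicle in quadruplicate for 18 h. Luminescence was expressed as fold over vehicle, as mean ± s.e.m. (n=4) from 2 independent experiments, one-way ANOVA against vehicle.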

The test system of data set [6] is SKNBE2. Put plainly: Modulation of Gal4-fused VP16 expressed in SKNBE(2) cells co-transfected with UAS repoter gene assessed as increase in luciferase activity upto 15 uM incubated for 18 hrs by luciferase reporter gene assay. The following applies: Human alphaherpesvirus 2, filed as modulator, dose microM <=15, time 18.0 hrs. A digest of the protocol:
(§3)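 Cells in 10-cm dishes were transfected with Gal4-VP16 expression plasmid (2 μg) plus 5xUAS-luciferase reporter (2 μg) for 18 h. They were replated at 10,000 cells/well for 4 h, then given ligand or vehicle (water, ethanol or DMSO) in quadruplicate for 18 h. Luciferase was read with Britelite Plus. Fold change is versus vehicle-treated cells, with one-way ANOVA versus vehicle.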

For data set [7], the system named is SKNBE2. Nature of the data set: Modulation of Gal4-fused VP16 expressed in SKNBE(2) cells co-transfected with UAS repoter gene assessed as decrease in luciferase activity at 125 uM incubated for 18 hrs by luciferase reporter gene assay. The following applies: Human alphaherpesvirus 2, filed as modulator. A digest of the protocol:
as §3

The test system of a further data set is SK-N-BE(2). Nature of the data set: Cytotoxicity against human SKNBE2 cells assessed as reduction in cell viability at 125 uM incubated for 18 hrs by Cell Titer Glo assay. In short, it runs like this: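 Cells seeded at 1.5 million per 10-cm dish. Next day they were replated at 10,000 cells/well and rested 4 h. Ligand or vehicle (water, ethanol or DMSO, by ligand) was added in dose-response format in quadruplicate. After 18 h, viability was read by CellTiter-Glo luminescence. Data are mean ± s.e.m., generally representative of 2 independent experiments. One-way ANOVA versus vehicle.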
In general terms: Cellular ATP, detected with luciferase, serves as a proxy for viable cell number.

Data set [8] addresses Nuclear receptor subfamily 4 group A member 2 (Homo sapiens) (UniProt P43354). Nature of the data set: Modulation of full length human Nurr1 expressed in SK-N-BE(2) cells co-transfected with RXRalpha and luciferase reporter plasmid harboring NBRE response element assessed as increase in luciferase activity at 1.95 to 125 uM incubated for 18 hrs by luciferase reporter gene assay. The following applies: SKNBE2, filed as modulator, dose 1.95-125 µM. A digest of the protocol:
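SK-N-BE(2)-C cells were kept in 1:1 EMEM/F12 with 10% FBS at 37°C and 5% CO2. They were cotransfected with full-length Nurr1 (1 μg), full-length RXRα (1 μg) and 3xNBRE- or 3xNurRE-luc reporter (6 μg) for 18 h, replated at 10,000 cells/well for 4 h, and then treated with ligand or vehicle in quadruplicate for 18 h. The readout was luciferase luminescence as fold over vehicle, reported as mean ± s.e.m. (n=4) from 2 independent experiments, one-way ANOVA.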

Data set [9] shares this target. Nature of the data set: Modulation of full length human Nurr1 expressed in PC12 cells co-transfected with RXRalpha and luciferase reporter plasmid harboring NBRE response element assessed as decrease in luciferase activity at 1.95 to 125 uM incubated for 18 hrs by luciferase reporter gene assay. The following applies: PC-12, filed as modulator, dose 1.95-125 µM. A digest of the protocol:
as §2

Data set [10] has the same target. Nature of the data set: Modulation of full length human Nurr1 expressed in HEK293T cells co-transfected with luciferase reporter plasmid harboring NBRE response element assessed as decrease in luciferase activity at 1.95 to 125 uM incubated for 18 hrs by luciferase reporter gene assay. The following applies: filed as modulator, dose 1.95-125 µM. A digest of the protocol: as §2

The target of data set [11] is Nuclear receptor subfamily 4 group A member 3 (Homo sapiens) (UniProt Q92570). Put plainly: Modulation of full length human NOR1 expressed in PC12 cells co-transfected with RXRalpha and luciferase reporter plasmid harboring NBRE response element assessed as increase in luciferase activity incubated for 18 by luciferase reporter gene assay. The following applies: PC-12, filed as modulator, time 18.0 hrs. A digest of the protocol: as §1
Chain of Nuclear receptor subfamily 4 group A member 3 (Homo sapiens) (Q92570 whole entry): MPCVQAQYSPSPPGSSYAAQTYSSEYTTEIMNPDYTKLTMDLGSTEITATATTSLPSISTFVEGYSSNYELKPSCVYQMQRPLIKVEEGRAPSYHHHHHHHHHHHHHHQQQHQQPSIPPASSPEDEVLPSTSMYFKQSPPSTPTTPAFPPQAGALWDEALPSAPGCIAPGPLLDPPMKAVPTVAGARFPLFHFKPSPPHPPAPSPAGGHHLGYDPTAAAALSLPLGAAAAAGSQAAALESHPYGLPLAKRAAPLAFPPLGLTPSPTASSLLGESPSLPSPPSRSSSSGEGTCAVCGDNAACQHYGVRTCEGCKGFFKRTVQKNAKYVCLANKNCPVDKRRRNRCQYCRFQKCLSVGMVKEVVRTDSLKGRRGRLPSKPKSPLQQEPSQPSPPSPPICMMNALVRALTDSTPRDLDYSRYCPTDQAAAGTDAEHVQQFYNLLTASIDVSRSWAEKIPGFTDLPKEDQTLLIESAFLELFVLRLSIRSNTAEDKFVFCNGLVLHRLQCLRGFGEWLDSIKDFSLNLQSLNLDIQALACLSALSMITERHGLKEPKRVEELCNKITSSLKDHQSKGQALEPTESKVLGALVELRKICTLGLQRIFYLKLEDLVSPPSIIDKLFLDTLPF

Consider `CCN(CC)Cc1cc(Nc2ccnc3cc(Cl)ccc23)ccc1O` [AMODIAQUINE], for which the result (in data set [1]; in data set [2]; in data set [4]; in [5]; in the data set with SKNBE2 [6]; in the data set on SKNBE2 [7]) was Active. The result in data set [8], in data set [9] and in data set [10] was Active. The Activity result was “Dose-Dependent Effect” in data set [3], “Non-Toxic” in the data set with SK-N-BE(2) and “Dose-Dependent Effect” in data set [11].
For `CCN(CC)CCCC(C)Nc1ccnc2cc(Cl)ccc12` (stereo unspecified) [CHLOROQUINE], the outcome (in data set [1]; in data set [2]; in [4]; in [5]; with SKNBE2 [6]; with SKNBE2 [7]) was Active. Further, the outcome in data set [8], in data set [9] and in data set [10] was Active. The Activity entry in data set [3] is “Dose-Dependent Effect”; with SK-N-BE(2) it was “Non-Toxic”; in data set [11], “Dose-Dependent Effect”.
With `CCCCCCCC(=O)c1c(O)cc(O)cc1CC(=O)OCC` [CYTOSPORONE B], the Activity entry in data set [3] and in data set [11] was “Dose-Dependent Effect” throughout.
